Measured values from ChEMBL document CHEMBL5352489, “Development of potent and selective degraders of PI5P4Kγ” (Eur J Med Chem, 2023).
Activity calls are given as the source filed them.

Columns and labels:
[1] = molecular target: T1, Phosphatidylinositol 5-phosphate 4-kinase type-2 beta (Homo sapiens) (UniProt P78356); assay: Binding affinity to full length wild type human PI5P4Kbeta by KINOMEscan KdELECT assay
T1 sequence (whole entry): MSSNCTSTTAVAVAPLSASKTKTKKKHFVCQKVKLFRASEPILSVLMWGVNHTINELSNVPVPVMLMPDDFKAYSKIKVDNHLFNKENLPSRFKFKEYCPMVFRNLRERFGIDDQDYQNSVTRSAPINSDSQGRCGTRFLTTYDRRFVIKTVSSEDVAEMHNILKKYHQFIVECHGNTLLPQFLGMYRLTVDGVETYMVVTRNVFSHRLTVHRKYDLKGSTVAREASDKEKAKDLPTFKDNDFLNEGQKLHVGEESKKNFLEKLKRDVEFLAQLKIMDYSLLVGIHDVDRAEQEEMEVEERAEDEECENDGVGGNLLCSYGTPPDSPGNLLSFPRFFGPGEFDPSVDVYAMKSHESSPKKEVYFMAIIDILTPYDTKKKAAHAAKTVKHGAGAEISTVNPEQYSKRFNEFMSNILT

[2] = molecular target: T2, Phosphatidylinositol 5-phosphate 4-kinase type-2 alpha (Homo sapiens) (UniProt P48426); assay: Induction of PI5P4Kalpha degradation in human MOLT-4 cells at 1 to 10 uM incubated for 6 hrs by Immunoblot analysis; assay type: cell-based; settings: dose 1-10 µM
T2 sequence (whole entry): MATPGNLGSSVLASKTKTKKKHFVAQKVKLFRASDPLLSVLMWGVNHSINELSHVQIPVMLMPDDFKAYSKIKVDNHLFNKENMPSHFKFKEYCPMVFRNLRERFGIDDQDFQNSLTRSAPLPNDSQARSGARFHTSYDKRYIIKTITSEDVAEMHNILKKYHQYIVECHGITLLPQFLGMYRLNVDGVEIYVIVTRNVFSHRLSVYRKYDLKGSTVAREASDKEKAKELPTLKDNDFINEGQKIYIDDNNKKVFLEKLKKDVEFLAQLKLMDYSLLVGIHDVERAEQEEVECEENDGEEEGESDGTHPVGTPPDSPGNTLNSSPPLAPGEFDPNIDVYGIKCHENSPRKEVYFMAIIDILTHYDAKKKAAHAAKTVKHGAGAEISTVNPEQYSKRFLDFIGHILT
Procedure, shortened: (§1)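 MOLT-4 cells were grown in RPMI-1640 with L-glutamine, 10% FBS and 1% penicillin/streptomycin, then exposed to compound for 6 h. Cells were lysed in RIPA buffer (pH 8.0) with protease and phosphatase inhibitors, and protein was measured by BCA. Equal protein was run on 4–12% gels and blotted to PVDF. Membranes were probed with PI5P4Kα or PI5P4Kβ antibody at 4 °C overnight, then with IRDye secondary for 1 h at RT, and imaged on an Odyssey.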

[3] = molecular target: T1, Phosphatidylinositol 5-phosphate 4-kinase type-2 beta (Homo sapiens); assay: Induction of PI5P4Kbeta degradation in human MOLT-4 cells at 1 to 10 uM incubated for 6 hrs by Immunoblot analysis; assay type: cell-based; settings: dose 1-10 µM; procedure, shortened: as §1
[4] = molecular target: T2, Phosphatidylinositol 5-phosphate 4-kinase type-2 alpha (Homo sapiens); assay: Binding affinity to full length recombinant human PI5P4Kalpha incubated for 30 mins in presence of ATP by HTRF assay

Measured: Activity

Cc1ncsc1-c1ccc([C@H](C)NC(=O)[C@@H]2C[C@@H](O)CN2C(=O)[C@@H](NC(=O)CCC(=O)Nc2ccc(C(=O)Nc3cccc(Nc4cc(-c5c[nH]c6ccccc56)ncn4)c3)cc2)C(C)(C)C)cc1
inactive: all assays above

CC(=O)N[C@H](C(=O)N1C[C@H](O)C[C@H]1C(=O)N[C@@H](C)c1ccc(-c2scnc2C)cc1OCCCCCNC(=O)c1ccc(C(=O)Nc2cccc(Nc3cc(-c4c[nH]c5ccccc45)ncn3)c2)cc1)C(C)(C)C
inactive: all assays above

Cc1ncsc1-c1ccc([C@H](C)NC(=O)[C@@H]2C[C@@H](O)CN2C(=O)C(NC(=O)CCCCCCC(=O)Nc2ccc(C(=O)Nc3cccc(Nc4cc(-c5c[nH]c6ccccc56)ncn4)c3)cc2)C(C)(C)C)cc1 (single isomer, unassigned)
inactive: all assays above

Cc1ncsc1-c1ccc([C@H](C)NC(=O)[C@@H]2C[C@@H](O)CN2C(=O)[C@@H](NC(=O)CCCCCCCCC(=O)Nc2ccc(C(=O)Nc3cccc(Nc4cc(-c5c[nH]c6ccccc56)ncn4)c3)cc2)C(C)(C)C)cc1
inactive: all assays above

Cc1ncsc1-c1ccc([C@H](C)NC(=O)[C@@H]2C[C@@H](O)CN2C(=O)[C@@H](NC(=O)CCCCC(=O)Nc2ccc(C(=O)Nc3cccc(Nc4cc(-c5c[nH]c6ccccc56)ncn4)c3)cc2)C(C)(C)C)cc1
inactive: all assays above
